Test results as given in ChEMBL document CHEMBL4118202, “Chiral analogues of (+)-cyclazosin as potent α1B-adrenoceptor selective antagonist” (Bioorg Med Chem, 2018).

What was measured:
Rattus norvegicus [1] = species: Rattus norvegicus; assay: Selectivity ratio of compound effect for antagonism of alpha1D adrenergic receptor in Wistar rat thoracic aorta to compound effect for antagonism of alpha1A adrenergic receptor in Wistar rat prostatic rat vas deferens
In short: (§1)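 Ratio taken as the antilog of the difference between rat tissue pA2 or pKB values for the two subtypes (vas deferens α1A, spleen α1B, aorta α1D organ-bath antagonism).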

[2] = target: T1, Alpha-1D adrenergic receptor (Homo sapiens, UniProt P25100); assay: Displacement of [3H]prazosin from human alpha1D adrenergic receptor expressed in CHO cell membranes after 30 mins by rapid filtration method
T1 sequence (P25100 whole entry): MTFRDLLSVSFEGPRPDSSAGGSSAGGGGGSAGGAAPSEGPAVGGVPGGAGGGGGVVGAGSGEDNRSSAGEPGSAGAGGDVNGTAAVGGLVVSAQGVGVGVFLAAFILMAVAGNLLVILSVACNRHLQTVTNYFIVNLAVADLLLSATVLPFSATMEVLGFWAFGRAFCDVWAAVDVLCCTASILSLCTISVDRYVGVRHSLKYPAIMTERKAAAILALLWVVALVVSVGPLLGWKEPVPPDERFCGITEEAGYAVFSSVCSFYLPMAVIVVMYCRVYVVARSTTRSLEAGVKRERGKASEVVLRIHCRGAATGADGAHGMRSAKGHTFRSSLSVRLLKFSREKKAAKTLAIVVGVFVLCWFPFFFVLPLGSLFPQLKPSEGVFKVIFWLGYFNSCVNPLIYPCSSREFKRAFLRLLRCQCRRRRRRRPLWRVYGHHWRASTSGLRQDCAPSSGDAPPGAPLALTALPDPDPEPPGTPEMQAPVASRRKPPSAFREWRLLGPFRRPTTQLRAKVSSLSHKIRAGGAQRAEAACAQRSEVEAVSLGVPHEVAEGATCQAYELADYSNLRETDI
In short: (§2)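 Membranes (30 μg protein) from CHO cells stably transfected with the human α1a, α1b or α1d receptor. Incubated 30 min at 25 °C in 50 mM Tris-HCl pH 7.4 with 0.1–0.4 nM [3H]prazosin and competitor 1 pM–10 μM. Nonspecific binding defined by 10 μM phentolamine. Stopped by rapid filtration through PEI-treated filters. IC50 converted to Ki by Cheng-Prusoff; pKi from 2–3 experiments in triplicate.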

Homo sapiens [3] = species: Homo sapiens; assay: Selectivity ratio of compound effect for displacement of [3H]prazosin from human alpha1B adrenergic receptor expressed in CHO cell membranes to compound effect for displacement of [3H]prazosin from human alpha1A adrenergic receptor expressed in CHO cell membranes
In short: (§3)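 Ratio taken as the antilog of the difference between pKi values from [3H]prazosin displacement at human α1 subtypes expressed in CHO membranes.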

Homo sapiens [4] = species: Homo sapiens; assay: Selectivity ratio of compound effect for displacement of [3H]prazosin from human alpha1B adrenergic receptor expressed in CHO cell membranes to compound effect for displacement of [3H]prazosin from human alpha1D adrenergic receptor expressed in CHO cell membranes; in short: as §3
[5] = target: T2, Alpha-1B adrenergic receptor (Homo sapiens, UniProt P35368); assay: Displacement of [3H]prazosin from human alpha1B adrenergic receptor expressed in CHO cell membranes after 30 mins by rapid filtration method; in short: as §2
T2 sequence (P35368 whole entry): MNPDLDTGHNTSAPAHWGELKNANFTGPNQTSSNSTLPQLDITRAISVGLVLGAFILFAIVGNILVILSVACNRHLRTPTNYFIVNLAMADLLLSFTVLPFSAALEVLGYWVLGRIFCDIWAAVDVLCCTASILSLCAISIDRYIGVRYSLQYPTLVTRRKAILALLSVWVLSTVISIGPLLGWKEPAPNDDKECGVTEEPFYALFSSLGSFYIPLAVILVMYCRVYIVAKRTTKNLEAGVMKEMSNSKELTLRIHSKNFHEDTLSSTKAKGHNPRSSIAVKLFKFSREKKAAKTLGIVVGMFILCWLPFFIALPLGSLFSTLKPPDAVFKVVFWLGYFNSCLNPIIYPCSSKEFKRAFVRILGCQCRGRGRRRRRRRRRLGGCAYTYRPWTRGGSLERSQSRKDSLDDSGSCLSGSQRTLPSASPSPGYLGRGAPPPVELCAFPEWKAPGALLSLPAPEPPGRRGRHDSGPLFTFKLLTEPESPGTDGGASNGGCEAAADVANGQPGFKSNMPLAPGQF

Rattus norvegicus [6] = species: Rattus norvegicus; assay: Selectivity ratio of compound effect for antagonism of alpha1B adrenergic receptor in Wistar rat spleen to compound effect for antagonism of alpha1A adrenergic receptor in Wistar rat prostatic rat vas deferens; in short: as §1
[7] = target: T3, Alpha-1B adrenergic receptor (Rattus norvegicus) (UniProt P15823); assay: Antagonist activity at alpha1B adrenergic receptor in Wistar rat spleen assessed as inhibition of phenylephrine-induced contraction incubated for 30 mins in presence of beta-adrenoceptor blocker propranolol hydrochloride; type: functional
T3 sequence (whole entry): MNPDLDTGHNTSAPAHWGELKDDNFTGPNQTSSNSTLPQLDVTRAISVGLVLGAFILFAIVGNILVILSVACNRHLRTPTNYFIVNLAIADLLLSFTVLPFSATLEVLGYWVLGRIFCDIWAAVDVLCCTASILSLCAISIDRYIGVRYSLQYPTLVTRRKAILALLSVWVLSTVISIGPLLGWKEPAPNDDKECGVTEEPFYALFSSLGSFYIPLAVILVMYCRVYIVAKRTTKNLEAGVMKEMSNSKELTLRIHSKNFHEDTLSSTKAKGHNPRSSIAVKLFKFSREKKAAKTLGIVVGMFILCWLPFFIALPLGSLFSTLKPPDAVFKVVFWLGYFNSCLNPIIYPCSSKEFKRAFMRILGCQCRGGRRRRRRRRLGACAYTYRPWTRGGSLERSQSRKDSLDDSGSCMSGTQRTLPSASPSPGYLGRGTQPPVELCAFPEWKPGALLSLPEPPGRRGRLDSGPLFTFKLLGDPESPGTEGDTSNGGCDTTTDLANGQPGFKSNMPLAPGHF
In short: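 Spleen bisected longitudinally into strips in Krebs with propranolol 4 μM, held at 1 g and equilibrated 2 h. Two isometric cumulative phenylephrine curves, each followed by 30 min washing. Third curve after 30 min vehicle or antagonist. Potency as pA2 (Schild) or pKB at one concentration (van Rossum). Responses as % of control maximum; n ≥ 4.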

Compound | Selectivity ratio (Rattus norvegicus [1]) | Ki [2] [nM] | Ki [5] [nM] | Selectivity ratio (Rattus norvegicus [6]) | pKb [7] | Selectivity ratio (Homo sapiens [3]) | Selectivity ratio (Homo sapiens [4])
COc1cc2nc(N3CCN(C(C)=O)[C@@H]4CCCC[C@@H]43)nc(N)c2cc1OC | 20 | 0.151 | 0.741 | 72 | – | 12 | 0.2
CCCCCC(=O)N1CCN(c2nc(N)c3cc(OC)c(OC)cc3n2)[C@@H]2CCCC[C@@H]21 | 0.6 | 3.72 | 0.912 | 9 | 7.99 | 6 | 4
CCCN(CCC)c1nc(N2CCN(C(=O)c3ccco3)[C@@H]3CCCC[C@@H]32)nc2cc(OC)c(OC)cc12 | 1 | 0.0631 | 0.129 | 1 | 7.17 | 15 | 0.5
COc1cc2nc(N3CCN(C(=O)C(C)(C)C)[C@H]4CCCC[C@H]43)nc(N)c2cc1OC | 0.5 | 6.17 | 0.776 | 12 | 8.26 | 9 | 8
COc1cc2nc(N3CCN(C(=O)COc4c(OC)cccc4C(C)C)[C@H]4CCCC[C@H]43)nc(N)c2cc1OC | 3 | 0.389 | 0.151 | 0.8 | – | 6 | 3
COc1cc2nc(N3CCN(C(C)=O)[C@H]4CCCC[C@H]43)nc(N)c2cc1OC | 2 | 105 | 9.12 | 1000 | – | 25 | 12
CCCN(CCC)c1nc(N2CCN(C(=O)c3ccco3)[C@H]3CCCC[C@H]32)nc2cc(OC)c(OC)cc12 | 2 | 5.13 | 0.302 | 93 | 7.86 | 74 | 17

Continued, in another order:

Selectivity ratio (Rattus norvegicus [1]) | Ki [2] [nM] | Ki [5] [nM] | Selectivity ratio (Rattus norvegicus [6]) | pKb [7] | Compound | Selectivity ratio (Homo sapiens [3]) | Selectivity ratio (Homo sapiens [4])
2 | 2.24 | 1.17 | 30 | 8.05 | COc1cc2nc(N3CCN(C(=O)Cc4ccc5ccccc5c4)[C@H]4CCCC[C@H]43)nc(N)c2cc1OC | 14 | 2
31 | 0.0398 | 0.191 | 9 | – | COc1cc2nc(N3CCN(C(=O)OCc4ccccc4)[C@@H]4CCCC[C@@H]43)nc(N)c2cc1OC | 3 | 0.2
3 | 3.98 | 0.38 | 457 | 8.77 | COc1cc2nc(N3CCN(C(=O)OCc4ccccc4)[C@H]4CCCC[C@H]43)nc(N)c2cc1OC | 14 | 11
3 | – | – | 81 | 8.61 | COc1cc2nc(N3CCN(C(=O)C4COc5ccccc5O4)[C@H]4CCCC[C@H]43)nc(N)c2cc1OC (single isomer, unassigned; (-)) [CYCLODOXAZOSIN] | – | –
